Test results reported in ChEMBL document CHEMBL1138759, “Nonpeptide alphavbeta3 antagonists. Part 11: discovery and preclinical evaluation of potent alphavbeta3 antagonists for the prevention and treatment of osteoporosis” (J Med Chem, 2004).

Tests used:
Rattus norvegicus [1] = experiment: Effect on distal femoral metaphysis (DFM)-bone mineral density (BMD) in ovariectomized female rats; OVX + 5f dosed orally 3 mg/kg; assay type: functional; conditions: route oral
Method in brief: (§1)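 Female rats ovariectomized, then dosed orally q.d. at 1, 3 or 10 mg/kg starting within 24 h, for 28 days. Comparators were sham-operated rats, OVX rats on vehicle, and OVX rats on alendronate 0.003 mg/kg/d s.c. BMD (mg/cm2) measured at the distal femoral metaphysis, given as mean ± SEM. Groups compared by Kruskal–Wallis ANOVA with Student–Newman–Keuls post-hoc test.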

[2] = Bioavailability in rat (dose 0.5 mg/kg i.v. 1 mg/kg of p.o.); assay type: ADME, organism-based; conditions: in vivo, po
Rattus norvegicus [3] = experiment: Effect on distal femoral metaphysis (DFM)-bone mineral density (BMD) in ovariectomized female rats; OVX + 5f dosed orally 10 mg/kg; assay type: functional; conditions: route oral; method in brief: as §1
[4] = Half life in monkey at 0.2 mg/kg dose in intravenous and 1 mg/kg of peroral; assay type: ADME, organism-based; conditions: cercopithecidae, in vivo
[5] = Half life in rat at 0.5 mg/kg dose in intravenous and 1 mg/kg of peroral; assay type: ADME, organism-based; conditions: in vivo
[6] = h-Protein binding value of the compound; assay type: ADME; design: concentration or dose not given beside the values; conditions: human
Method in brief: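 Binding in human plasma determined by high-throughput ultrafiltration of diluted plasma in pH 7.4 buffer.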

Integrin alpha-V/beta-3 = Integrin alpha-V/beta-3 (Homo sapiens, UniProt P05106+P06756); experiment: Inhibitory activity against alpha v beta-3 receptor using scintillation proximity assay (SPAV3); assay type: protein-complex assay
Integrin alpha-V/beta-3, sequence (P05106 27-788 limits assumed): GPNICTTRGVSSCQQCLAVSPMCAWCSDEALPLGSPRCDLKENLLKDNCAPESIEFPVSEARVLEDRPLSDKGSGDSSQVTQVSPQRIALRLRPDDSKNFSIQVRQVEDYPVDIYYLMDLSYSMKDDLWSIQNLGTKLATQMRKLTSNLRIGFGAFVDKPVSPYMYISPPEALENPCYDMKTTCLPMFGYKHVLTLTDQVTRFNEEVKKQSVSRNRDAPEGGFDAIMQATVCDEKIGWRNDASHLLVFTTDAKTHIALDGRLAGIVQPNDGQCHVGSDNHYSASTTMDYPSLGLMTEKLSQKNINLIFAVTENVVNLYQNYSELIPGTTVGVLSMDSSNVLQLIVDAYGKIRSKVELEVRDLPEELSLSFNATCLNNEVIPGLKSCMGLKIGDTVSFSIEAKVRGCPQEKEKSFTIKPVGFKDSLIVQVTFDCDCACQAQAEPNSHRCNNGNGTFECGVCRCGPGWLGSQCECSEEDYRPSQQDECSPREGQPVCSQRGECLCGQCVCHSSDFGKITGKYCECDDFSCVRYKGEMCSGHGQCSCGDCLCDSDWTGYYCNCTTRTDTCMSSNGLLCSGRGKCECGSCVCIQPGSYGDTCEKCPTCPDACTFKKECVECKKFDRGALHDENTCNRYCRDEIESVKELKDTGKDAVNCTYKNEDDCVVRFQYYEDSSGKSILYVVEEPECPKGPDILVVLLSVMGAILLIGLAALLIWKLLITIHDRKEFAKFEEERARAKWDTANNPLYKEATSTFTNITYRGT
Integrin alpha-V/beta-3, sequence (P06756 31-889 limits assumed): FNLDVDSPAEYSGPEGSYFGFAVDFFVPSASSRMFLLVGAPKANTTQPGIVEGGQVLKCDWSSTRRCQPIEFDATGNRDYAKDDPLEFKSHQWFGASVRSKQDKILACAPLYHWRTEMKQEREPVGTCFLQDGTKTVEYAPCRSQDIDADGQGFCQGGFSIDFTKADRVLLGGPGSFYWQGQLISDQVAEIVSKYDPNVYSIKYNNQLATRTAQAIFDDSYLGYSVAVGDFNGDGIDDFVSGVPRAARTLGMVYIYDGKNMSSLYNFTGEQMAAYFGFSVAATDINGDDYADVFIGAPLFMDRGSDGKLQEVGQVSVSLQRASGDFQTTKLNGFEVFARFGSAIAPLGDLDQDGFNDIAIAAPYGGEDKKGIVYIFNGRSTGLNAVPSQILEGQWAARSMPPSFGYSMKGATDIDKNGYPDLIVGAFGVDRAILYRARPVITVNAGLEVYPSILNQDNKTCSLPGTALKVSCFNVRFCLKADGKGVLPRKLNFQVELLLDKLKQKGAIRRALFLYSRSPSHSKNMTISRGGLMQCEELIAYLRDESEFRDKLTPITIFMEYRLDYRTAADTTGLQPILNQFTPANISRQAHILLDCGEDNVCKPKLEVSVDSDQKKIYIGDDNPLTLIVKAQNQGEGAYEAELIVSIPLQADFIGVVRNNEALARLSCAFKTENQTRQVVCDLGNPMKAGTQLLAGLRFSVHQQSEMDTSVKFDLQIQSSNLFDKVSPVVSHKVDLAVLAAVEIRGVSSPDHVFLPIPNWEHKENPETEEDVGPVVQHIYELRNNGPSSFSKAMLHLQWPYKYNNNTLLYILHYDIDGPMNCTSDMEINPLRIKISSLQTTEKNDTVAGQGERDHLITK
Integrin alpha-V/beta-3, sequence (P06756 891-1048 limits assumed): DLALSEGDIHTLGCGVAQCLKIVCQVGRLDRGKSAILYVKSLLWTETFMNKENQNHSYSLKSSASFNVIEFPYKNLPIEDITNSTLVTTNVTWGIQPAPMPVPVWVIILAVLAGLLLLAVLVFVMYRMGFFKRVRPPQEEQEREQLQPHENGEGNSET

Rattus norvegicus [7] = experiment: Effect on distal femoral metaphysis (DFM)-bone mineral density (BMD) in ovariectomized female rats; OVX + 5f dosed orally 1 mg/kg; assay type: functional; conditions: route oral; method in brief: as §1
[8] = Half life in dog at 0.2 mg/kg dose in intravenous and 1 mg/kg of peroral; assay type: ADME, organism-based, Canis lupus familiaris; conditions: in vivo
Method in brief: (§2)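 Dogs given compound in water at 0.2 mpk iv and 1 mpk po; oral bioavailability, plasma clearance and plasma half-life derived from plasma levels.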

[9] = Bioavailability in dog (dose 0.2 mg/kg i.v. and 1 mg/kg p.o.); assay type: ADME, organism-based, Canis lupus familiaris; conditions: in vivo, po; method in brief: as §2
[10] = Clearance value in dog at 0.2 mg/kg dose in intravenous and 1 mg/kg of peroral; assay type: ADME, organism-based, Canis lupus familiaris; conditions: in vivo; method in brief: as §2
[11] = Bioavailability in monkey (dose 0.2 mg/kg i.v. and 1 mg/kg p.o.); assay type: ADME, organism-based; conditions: cercopithecidae, in vivo, po
[12] = Partition coefficient (logP); assay type: physicochemical; conditions: octanol/water
Method in brief: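 log P measured as partition between octanol and pH 7.4 buffer.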

[13] = Clearance value in rat at 0.5 mg/kg dose in intravenous and 1 mg/kg of peroral; assay type: ADME, organism-based; conditions: in vivo
[14] = Clearance value in monkey at 0.2 mg/kg dose in intravenous and 1 mg/kg of peroral; assay type: ADME, organism-based; conditions: cercopithecidae, in vivo
Rattus norvegicus [15] = experiment: Effect on distal femoral metaphysis (DFM)-bone mineral density (BMD) in ovariectomized female rats; OVX + 5e dosed orally 20 mg/kg/d; conditions: route oral
Rattus norvegicus [16] = experiment: Effect on distal femoral metaphysis (DFM)-bone mineral density (BMD) in ovariectomized female rats; OVX + 5e dosed orally 30 mg/kg/d; conditions: route oral

Activity [6] [%]	IC50 (Integrin alpha-V/beta-3) [nM]	half-life [8] [h]	bioavailability [9] [%]	clearance [10] [mL/min/kg]	logP ([12]; read-out: logP)	Structure (SMILES)	other results
96	0.08	9.5	83	2.5	0.43	Cc1ncc([C@@H](CCCCCCc2ccc3c(n2)NCCC3)CC(=O)O)cn1	DFM (Rattus norvegicus [1]): 173 mg/cm2; bioavailability [2]: 100%; DFM (Rattus norvegicus [3]): 176 mg/cm2; half-life [4]: 17 h; half-life [5]: 5.1 h; DFM (Rattus norvegicus [7]): 158.3 mg/cm2; bioavailability [11]: 75%; clearance [13]: 3.6 mL/min/kg; clearance [14]: 4.5 mL/min/kg
99.9	0.21	5.8	> 99	7.9	2.39	O=C(O)C[C@H](CCCCCCc1ccc2c(n1)NCCC2)c1ccc2c(c1)OCC2	
	7.2					O=C(O)CC(/C=C/CCCCc1ccc2c(n1)NCCC2)c1cccc(F)c1 (stereo not drawn)	
	27.7					O=C(O)C[C@H](NC(=O)CCCCc1ccc2c(n1)NCCC2)c1cccc(F)c1	
	0.93					O=C(O)CC(CCCCCCc1ccc2c(n1)NCCC2)c1cccc(F)c1 (stereo not drawn)	
44			10	26	-1.2	O=C(O)CC(NC(=O)CCCCc1ccc2c(n1)NCCC2)c1cncnc1 (stereo not drawn)	

More lines, now with the values behind:

Structure (SMILES)	Activity [6] [%]	IC50 (Integrin alpha-V/beta-3) [nM]	half-life [8] [h]	bioavailability [9] [%]	clearance [10] [mL/min/kg]	logP ([12]; read-out: logP)	other results
COc1ccc([C@@H](CCCCCCc2ccc3c(n2)NCCC3)CC(=O)O)cn1	99.5	0.65	9.5	49	5.1		logP [12]: 1.67
CC(C)c1ncc([C@@H](CCCCCCc2ccc3c(n2)NCCC3)CC(=O)O)cn1	99	0.52				1.32	
O=C(O)C[C@H](CCCCCCc1ccc2c(n1)NCCC2)c1cncnc1	94	0.07	6.4	66	3.9	0.1	bioavailability [2]: 45%; half-life [4]: 2.3 h; half-life [5]: 4.5 h; DFM (Rattus norvegicus [15]): 150.8 mg/cm2; DFM (Rattus norvegicus [16]): 153.2 mg/cm2; bioavailability [11]: 46%; clearance [13]: 30 mL/min/kg; clearance [14]: 19 mL/min/kg
COc1ncc([C@@H](CCCCCCc2ccc3c(n2)NCCC3)CC(=O)O)cn1	97	0.11	6.8	100	4.3	0.65	
O=C(O)C[C@H](CCCCCCc1ccc2c(n1)NCCC2)c1cnc2ccccc2c1	> 99.9	0.2	5	65	3	2.39	
